# OXTR agonist = human OXTR agonists, primary screen, fluorescence, CHO-OTR cells, Fluo-8 calcium. Oxytocin receptor (Homo sapiens), P30559. AID 2435, 2010. Fluo-8 calcium fluorescence; normalized: DMSO 0%, oxytocin 100%. activation, % at 3 µM. 320,000 compounds, 0.32% hits;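 active = activation above the mean of all tested compounds plus 3 SD, cutoff set per screening run, cut at about 20% in these data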;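 also: peak over basal fluorescence ratio from a 100 s FLIPR kinetic read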
# TRPN1 ag = zebrafish TRPN1 channel agonists, primary screen, cell-based, HEK293, calcium fluorescence. HEK293 zebrafish TRPN1-YFP, Fluo-8 calcium fluorescence; 100% = response to 87 µM carbachol. activation, % at 3 µM. 220,000 compounds, 0.18% hits. AID 1424, 2008;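 active = activation above its plate's cutoff, the mean activation of test wells on that plate plus 3 SD, cut at about 19% in these data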;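 also: 0% = DMSO alone and 100% = 87 µM carbachol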
#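 Material: zebrafish TRPN1-YFP in HEK293 cells; Doses: single test compound dose, 3 µM nominal, 0.3% DMSO; Timing: dye loading 1 h at 37 °C, then 30 min room temperature; Technique: intracellular calcium fluorescence with Fluo-8; Benchmarks: high carbachol 87 µM, low DMSO alone.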
# OXTR potentiator = human OXTR potentiators, primary screen, fluorescence, CHO-OTR cells, Fluo-8 calcium | Oxytocin receptor (Homo sapiens), P30559 | Fluo-8 calcium fluorescence, potentiator mode; 0% = oxytocin EC15, 100% = EC100 | activation, % at 3 µM | 320,000 compounds, 0.061% hits | AID 2445, 2010;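 active = activation above that plate's cutoff, the mean activation of tested compounds plus 3 SD, cut at about 6.6% in these data, passing the limit was not always enough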;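 also: 100% uses oxytocin at 75 nM as the full agonist control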
#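 Assay system: CHO cell line stably expressing human OTR. Reagent: EC15 oxytocin agonist. Dosing: single dose, 3.0 µM nominal final compound concentration. Timing: compound 6 min at room temperature before oxytocin, 100 s read. Signal: kinetic Fluo-8 calcium fluorescence. Controls: oxytocin EC15 low and EC100 high.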
# TRPML3 agonist = human TRPML3 channel agonists, primary screen, cell-based, HEK293 TRPML3-YFP, Fluo-8 calcium fluorescence, 3 µM; Mucolipin-3 (Homo sapiens), Q8TDD5; 100% = the carbachol control signal; activation, % at 3 µM; 220,000 compounds, 0.29% hits; AID 1448, 2008;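 active = activation above its plate's cutoff, the mean activation of the plate's test wells plus 3 SD, cut at about 12% in these data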;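 also: 0% = DMSO only wells and 100% = carbachol wells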
#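 Material: TRPML3-YFP stable HEK293 cells | Dosing: One concentration, 3 µM nominal, 0.3% DMSO | Timing: 125 s total fluorescence read per well | Technique: Fluo-8 calcium dye fluorescence, ex 470-495, em 515-575 nm | Measure: Percent activation from peak-to-basal fluorescence ratio, scaled between DMSO and carbachol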
# V1R ag counter = agonists of human V1a receptor, primary screen, counter-screen for OXTR agonist project, fluorescence, CHO-V1R cells. Fluo-8 calcium fluorescence, agonist mode; 0% DMSO, 100% 3 nM vasopressin. activation, % at 3 µM. 320,000 compounds, 0.25% hits. AID 2797, 2010;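 active = activation above the mean activation of all tested compounds plus 3 SD, per screening run, cut at about 20% in these data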;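 also: signal is peak over basal fluorescence ratio across a 100 second FLIPR read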
# Target sequence (P37288 whole entry, looked up): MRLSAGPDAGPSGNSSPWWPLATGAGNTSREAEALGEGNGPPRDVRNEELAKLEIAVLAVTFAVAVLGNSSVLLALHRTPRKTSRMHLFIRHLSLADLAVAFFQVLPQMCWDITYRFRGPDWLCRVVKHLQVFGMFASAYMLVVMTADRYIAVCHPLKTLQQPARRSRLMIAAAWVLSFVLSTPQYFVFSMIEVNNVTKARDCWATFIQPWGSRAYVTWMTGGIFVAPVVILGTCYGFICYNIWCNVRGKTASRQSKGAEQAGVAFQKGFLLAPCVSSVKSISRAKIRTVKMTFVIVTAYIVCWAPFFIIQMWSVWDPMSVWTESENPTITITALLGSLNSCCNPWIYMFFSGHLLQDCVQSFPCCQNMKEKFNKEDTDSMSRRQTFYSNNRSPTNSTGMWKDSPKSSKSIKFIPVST
# * hit, by the source's call; . = no result given. This is a sample that favours compounds with a hit; in the whole collection about 0.55% have one here.
SMILES,OXTR agonist,TRPN1 ag,OXTR potentiator,TRPML3 agonist,V1R ag counter
O=C(CCN=C1NS(=O)(=O)c2ccccc21)OCC(=O)c1ccc(F)cc1,2,.,-5,.,4
CCOC(=O)/C(C#N)=C/N=c1ccc(C)cn1C,0,0,-5,1,-1
Cn1c(=O)c2c(ncn2CC(=O)OCC(=O)Nc2ccc(F)cc2F)n(C)c1=O,1,.,1,.,1
CCCC(C)C(=O)Nc1ncc(S(=O)(=O)c2ccc([N+](=O)[O-])cc2)s1 (configuration not stated),22*,.,-12,.,46*
N#CC(C#N)=C1C=C2C=C(N3CCCCCC3)CCC2CC1 (configuration not stated),.,891*,.,366*,.
O=C(CN1C(=O)C2C3CC(C(Br)C3Br)C2C1=O)N1CCN(Cc2ccccc2)CC1 (configuration not stated),15,27*,-17,8,1
CCCN1C(=O)/C(=C/c2c(N3CCNC(=O)C3CC(=O)OC)nc3c(C)cccn3c2=O)SC1=S (configuration not stated),.,31*,.,10,.
CCOc1ccc(S(=O)(=O)N2CCC(C(=O)N3CCc4ccccc4C3)CC2)cc1,0,.,-6,.,4
O=C(OCC(=O)N1CCOCC1)c1cc(F)c(F)cc1Cl,0,.,-9,.,0
CCCCc1nc2cc(C(=O)NCc3cc(C)n(C)n3)ccc2o1,-2,.,-17,.,-1
O=[N+]([O-])c1ccc(C2=NN(c3ccccc3)C(c3ccco3)C2)cc1 (configuration not stated),.,24*,.,12*,.
Cc1ccc(C(=O)NC(=S)NNC(=O)c2ccccc2)cc1,82*,.,-23,.,89*
COc1ccc(/C=N/NC(=O)c2nnn(-c3nonc3N)c2CN(C)c2ccccc2)cc1,8,.,-11,.,10
Cc1cccc(CC2CC(=O)N(c3ccccc3)C2=O)c1 (configuration not stated),0,0,5,0,0
Cc1ccsc1/C=C/C1=Cc2c(sc(NC(=O)CSc3n[nH]c(N)n3)c2C#N)C(C)(C)C1,46*,0,-8,1,5
CCN1CCN(C2=CC3=CC(=C(C#N)C#N)CCC3CC2)CC1 (configuration not stated),.,395*,.,310*,.
CCOC(=O)/C(C#N)=C/C=C1\C=Cc2ccccc2N1CC,7,1,-1,1,5
CC(C)S(=O)(=O)c1csc(NC(=O)Nc2ccc(Cl)cc2)c1,10,21*,-18,7,17
CC(C)(C)C(O)CN1CCCC1 (configuration not stated),0,1,-15,1,2
Cc1ccc(Cl)cc1NC(=O)CC(O)(C(F)(F)F)C(F)(F)F,12,20*,-12,13*,8
O=[N+]([O-])c1ccc(/C=C/C2=NN(c3ccccc3)C(c3ccco3)C2)cc1 (configuration not stated),34*,6,-11,2,27*
Cc1cccc(C(=O)NC(=S)NNC(=O)c2ccccc2Cl)c1,71*,34*,-21,13*,49*
CCOc1ccc(-n2cnnn2)cc1S(=O)(=O)NC1CC1,1,0,-6,0,0
O=C(NCc1ccc(F)cc1)c1cccc2c1C(=O)c1ccc(N3CCC(Cc4ccccc4)CC3)cc1S2(=O)=O,20*,.,-12,.,27*
CN(C)S(=O)(=O)c1ccc(Cl)c(C(=O)NC2=NCCS2)c1,0,.,-8,.,1
SMILES,OXTR agonist,TRPN1 ag,OXTR potentiator,TRPML3 agonist,V1R ag counter
C=CCN1C(c2cccc(C(F)(F)F)c2)=CS/C1=C(/C#N)c1nnc(N2CCOCC2)n1-c1ccccc1,-2,22*,-7,61*,0
CNc1ccc2c3c(cccc13)C(=O)N(C)C2=O,192*,.,-26,.,314*
N#CNC(=Nc1cccc(F)c1)SCc1cccc(F)c1,9,16,-10,13*,10
C/C(=N\Nc1cccc(C(F)(F)F)c1)c1ccc(O)cc1,0,-1,-1,0,-1
S=C(Cc1cccnc1)N1CCOCC1,1,0,3,0,0
N#Cc1c(Cl)nsc1NC(=O)c1ccccc1,16,30*,-15,21*,12
CCN(CC)S(=O)(=O)c1ccc(C2=NOC3(C2)N(C)c2ccccc2C3(C)C)cc1 (configuration not stated),0,0,-13,1,2
NS(=O)(=O)c1ccc(NCCCn2ccnc2)c([N+](=O)[O-])c1,0,.,-5,.,0
CC(OC(=O)c1c2c(nc3ccccc13)/C(=C\c1ccc3c(c1)OCO3)CCC2)C(=O)Nc1ccc(S(N)(=O)=O)cc1 (configuration not stated),.,28*,.,22*,.
COc1cc(/C=C/C(=O)OCC(=O)c2ccc(OC(F)F)cc2)ccc1O,34*,.,-10,.,21*
Cc1cc(C)nc(NN2C(=O)/C(=C/c3ccccc3)SC2=S)n1,-1,0,2,0,0
CC1=NN(c2ccccc2)C(=O)/C1=C\C=C1/N(C)c2ccccc2C1(C)C,34*,6,-21,3,43*
COc1ccccc1NC(=S)NC(=O)Cc1ccc(Cl)cc1,22*,.,-20,.,33*
O=c1oc2c3c4c(cc2c(C(F)(F)F)c1CCN1CCOCC1)CCCN4CCC3,34*,20*,-12,10,33*
Fc1ccc(-[n+]2nc(Nc3ccccc3)sc2-c2c(Cl)cccc2Cl)cc1,23*,.,-22,.,25*
O=C1c2cccc3c(N4CCCCC4)ccc(c23)C(=O)N1c1cccc(O)c1,33*,70*,-13,33*,40*
CC(OC(=O)CSc1ccc(F)cc1)C(=O)NC1(C#N)CCCCC1 (configuration not stated),1,.,6,.,0
CCOc1cc(/C=N/N2CCOCC2)ccc1OCc1ccc(C(=O)OC)o1,-2,382*,-7,144*,-1
Cc1ccc(S(=O)(=O)N/N=C/c2ccc(OC3CSC3)cc2)cc1,24*,20*,-29,13*,40*
O=S(=O)(NC1CCCCC1N1CCN(c2ccccc2F)CC1)c1ccc(Cl)cc1 (configuration not stated),-1,.,-11,.,0
CC(=O)NC(CC(=O)OC(C)C(=O)Nc1ncc(Cl)cc1Cl)c1ccccc1 (configuration not stated),-1,.,-3,.,0

# Source: PubChem BioAssay
